NOD2 RIPK2 PPI: inhibitors of human NOD2-RIPK2 interaction | CHO BLA complementation NOD2-RIPK2, CCF4 ratio | inhibition, % at 4.98 µM | actives 0.38% (n = 360,000) | AID 624267; in the data active means inhibition above about 21%
Target sequence (O43353 whole entry, looked up): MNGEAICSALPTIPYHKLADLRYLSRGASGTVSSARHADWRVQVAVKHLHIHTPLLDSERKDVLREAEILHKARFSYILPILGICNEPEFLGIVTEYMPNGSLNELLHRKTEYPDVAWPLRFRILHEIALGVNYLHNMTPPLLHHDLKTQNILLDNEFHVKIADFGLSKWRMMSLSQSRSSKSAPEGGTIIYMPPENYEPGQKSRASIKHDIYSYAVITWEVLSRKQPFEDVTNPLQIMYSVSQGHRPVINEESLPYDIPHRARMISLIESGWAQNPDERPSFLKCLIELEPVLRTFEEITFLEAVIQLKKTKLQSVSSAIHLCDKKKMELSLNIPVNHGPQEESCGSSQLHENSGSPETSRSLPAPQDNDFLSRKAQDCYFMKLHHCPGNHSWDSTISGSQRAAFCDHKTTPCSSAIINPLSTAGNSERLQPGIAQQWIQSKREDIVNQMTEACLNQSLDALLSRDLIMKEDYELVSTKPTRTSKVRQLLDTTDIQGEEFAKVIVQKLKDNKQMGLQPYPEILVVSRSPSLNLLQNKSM
TLR4 MyD88 comp: inhibitors of human TLR4-MyD88 binding; HeLa CL3-4 TLR4/MyD88 BLA complementation, FRET ratio; inhibition, % at 8.4 µM; actives 0.18% (n = 200,000); in the data active means inhibition above about 25%
MC4R ag barr: agonists of human melanocortin 4 receptor (MC4R) beta-arrestin | actives 0.98% (n = 360,000) | P32245 | U2OS MC4R beta-arrestin complementation, luminescence; percent of melanotan II response, DMSO zero | activation, % at 8.9 µM;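 active means activation above a per-plate cutoff, the mean activation of sample wells on that plate plus 3 SD, cut at about 8% in these data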
TLR9-MyD88 block: inhibitors of human TLR9-MyD88 binding; Q9NR96+Q99836; actives 0.21% (n = 340,000); inhibition, % at 4.98 µM; CHO BLA complementation TLR9-MyD88, CCF4 FRET ratio;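 active means inhibition above the mean over all tested compounds plus 3 SD, cut at about 21% in these data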
NTR1 agonist: NTR1 (human) agonism; P30989; NTR1-U2OS beta-arrestin-GFP spot imaging, agonist mode; activation, % at 20 µM; actives 0.17% (n = 330,000);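 active means activation at or above 40% of the spot to cytoplasm intensity ratio, with at least 20 cells analyzed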
MC4R antag cAMP: human MC4R antagonism in cAMP assay. P32245. MC4R-expressing cells, MTII-stimulated cAMP, LANCE TR-FRET. inhibition, % at 6.5 µM. actives 0.48% (n = 360,000). AID 540295;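 active means inhibition above its plate's cutoff, the mean of tested wells on that plate plus 3 SD, cut at about 29% in these data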
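System: U2OS-MC4R stable cell line; Technique: Eu-cAMP/anti-cAMP TR-FRET, emission 671 nm; Repeats: single well per compound; Also added: Melanotan II; Dosing: one concentration, 6.5 µM nominal; Schedule: 30-min compound, 1-h challenge, 1-h detection, room temperature.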
TLR9-MyD88 conf: TLR9-MyD88 interaction inhibition, confirmation. shares compounds with TLR9-MyD88 block. CHO TLR9/MyD88 BLA complementation, CCF4 FRET ratio. inhibition, % at 4.98 µM. actives 51% (n = 680). AID 540250;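 active means mean inhibition across three repeats above about 21% taken from the earlier screen, limit read from the data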;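 further: blue over green emission ratio reports constitutive TLR9 MyD88 association via BLA complementation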
BLA counter-1: beta-lactamase reporter inhibition, counter-screen artifact; actives 7% (n = 680); CHO-BLA cells, CCF4 FRET ratio, BLA reporter; inhibition, % at 4.98 µM; AID 540251; shares compounds with TLR9-MyD88 block;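 active means mean inhibition above a 50% cutoff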;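 further: counterscreen of TLR9-MyD88 hits on CMV-driven BLA in CHO-K1 cells; higher means less blue over green ratio so more BLA blockade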
TLR9 CHO tox: counter-screen for TLR9-MyD88 inhibitors: cytotoxicity in CHO cells; actives 39% (n = 680); shares compounds with TLR9-MyD88 block; inhibition, % at 4.98 µM; luminescence; in the data active means inhibition above about 11%
cAMP nonselect: U2OS forskolin cAMP inhibition counter-screen. inhibition, % at 6.5 µM. parental U2OS, LANCE TR-FRET. actives 26% (n = 1,600). shares compounds with MC4R antag cAMP;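 active means mean inhibition over triplicates above the low-control well mean plus 3 SD, set per campaign, cut at about 13% in these data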;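 further: signal is single emission at 671 nm which falls as cellular cAMP rises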
MC4R antag conf: human MC4R cAMP antagonism confirmation | shares compounds with MC4R antag cAMP | MC4R-expressing cells, MTII-stimulated cAMP, TR-FRET | inhibition, % at 6.5 µM | actives 27% (n = 1,600) | AID 602195; in the data active means inhibition above about 29%
NOD2 RIPK2 conf: confirmation of human NOD2-RIPK2 interaction inhibitors; actives 70% (n = 1,200); shares compounds with NOD2 RIPK2 PPI; CHO cells, NOD2-RIPK2 BLA complementation, CCF4 FRET; inhibition, % at 4.98 µM;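 active means mean inhibition across replicates above a set limit taken from the earlier primary screen, cut at about 21% in these data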
BLA counter-2: hits BLA reporter in NOD2-RIPK2 inhibitor counterscreen; inhibition, % at 4.98 µM; CHO BLA reporter, CCF4 FRET ratio; AID 624371; actives 57% (n = 1,200); shares compounds with NOD2 RIPK2 PPI;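 active means mean inhibition above the low-control mean inhibition plus three low-control SD, cut at about 11% in these data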
Large screens that a line does not name were inactive (follow-up assays come after a bar, where shown). Sampled rows, rich in hits. Any-hit rate of the full collection: about 1.9%.

COc1ccc(NC2CCCN(C(=O)CSc3ccccc3)C2)cc1OC (stereo not drawn)	none (no result: TLR4 MyD88 comp)
COc1ccccc1CC(=O)Nc1cc2oc3ccccc3c2cc1OC	none
CCN(CC)c1ccc(/C=C2/SC(=O)N(C(C)C)C2=O)o1	NOD2 RIPK2 PPI 65, TLR9-MyD88 block 31 (no result: NTR1 agonist) | TLR9-MyD88 conf inactive | BLA counter-1 inactive | TLR9 CHO tox 61 | NOD2 RIPK2 conf 27 | BLA counter-2 15
O=C(CCN1C(=O)/C(=C/c2ccc(F)cc2)SC1=S)Nc1cccnc1	none (no result: TLR4 MyD88 comp)
CC(=O)Nc1cc(-c2cccc(C(=O)N(C)C)c2)cn2c(-c3ccccc3)cnc12	none (no result: TLR4 MyD88 comp, TLR9-MyD88 block, NTR1 agonist)
CCN(CC)c1ccc2cc(C(C)=O)c(=O)oc2c1	none
O=C(/C=C/c1cccc(Cl)c1)c1ccc([N+](=O)[O-])o1	NOD2 RIPK2 PPI 52, TLR9-MyD88 block 26, MC4R antag cAMP 34 (no result: TLR4 MyD88 comp) | TLR9-MyD88 conf 21 | BLA counter-1 inactive | TLR9 CHO tox 96 | NOD2 RIPK2 conf 88 | BLA counter-2 19
O=C(NC(c1ccc2c(c1)OCO2)c1ccccn1)C1CCN(CCOc2ccc(Cl)cc2Cl)CC1 (stereo not drawn)	none (no result: TLR4 MyD88 comp, TLR9-MyD88 block, NTR1 agonist)
Cc1ccc(CNC(=O)c2cccc3c2C(=O)c2ccc(N4CCCCC4)cc2S3(=O)=O)cc1	NOD2 RIPK2 PPI 27, TLR9-MyD88 block 25 (no result: TLR4 MyD88 comp) | TLR9-MyD88 conf inactive | BLA counter-1 inactive | TLR9 CHO tox inactive | NOD2 RIPK2 conf 31 | BLA counter-2 33
O=C(N/N=C/c1ccccc1)c1ccc(-c2ccccc2)cc1	none (no result: TLR4 MyD88 comp)
O=[N+]([O-])c1ccc(N2N=C(c3ccco3)CC2c2ccccc2)cc1 (stereo not drawn)	NOD2 RIPK2 PPI 56, TLR9-MyD88 block 38 | TLR9-MyD88 conf 21 | BLA counter-1 inactive | TLR9 CHO tox inactive | NOD2 RIPK2 conf 49 | BLA counter-2 53
CCCNC(=O)c1nnsc1S(=O)(=O)c1ccc(Cl)cc1	NOD2 RIPK2 PPI 84, TLR9-MyD88 block 35 | TLR9-MyD88 conf 37 | BLA counter-1 inactive | TLR9 CHO tox 99 | NOD2 RIPK2 conf 85 | BLA counter-2 23
Nc1cc2sc(-c3ccc(C(=O)O)cc3)nc2cc1Cl	NOD2 RIPK2 PPI 35, TLR9-MyD88 block 24 | TLR9-MyD88 conf inactive | BLA counter-1 inactive | TLR9 CHO tox 14 | NOD2 RIPK2 conf 32 | BLA counter-2 40
Cc1cc(NC(=O)CSc2nc(-c3cccs3)cc(C(F)(F)F)n2)no1	none
Cc1cccc(N2C(=O)c3cccc4c(N5CCCCC5)c([N+](=O)[O-])cc(c34)C2=O)c1C	none
O=C(NCCN1CCOCC1)c1ccc(Cl)c(Cl)c1	none (no result: TLR4 MyD88 comp)
O=C(C#Cc1ccccc1)c1ccco1	NOD2 RIPK2 PPI 78, TLR9-MyD88 block 30 (no result: TLR4 MyD88 comp) | TLR9-MyD88 conf 48 | BLA counter-1 inactive | TLR9 CHO tox 97 | NOD2 RIPK2 conf 83 | BLA counter-2 18
Cc1nnc(N2C(=O)c3cccc4c([N+](=O)[O-])ccc(c34)C2=O)s1	NOD2 RIPK2 PPI 91, TLR9-MyD88 block 80 (no result: TLR4 MyD88 comp) | TLR9-MyD88 conf 67 | BLA counter-1 84 | TLR9 CHO tox 58 | NOD2 RIPK2 conf 93 | BLA counter-2 87
O=C(Cn1c(=S)[nH]c2ncccc2c1=O)NCCc1ccccc1	none (no result: NOD2 RIPK2 PPI, MC4R ag barr, TLR9-MyD88 block, MC4R antag cAMP)
CCCCN(C(=O)c1ccc(-n2nc(C)cc2C)cc1)c1c(N)n(CCC)c(=O)[nH]c1=O	none (no result: TLR4 MyD88 comp)
Cc1ccsc1/C=C1\Oc2cc(O)ccc2C1=O	NOD2 RIPK2 PPI 50, TLR9-MyD88 block 25 (no result: TLR4 MyD88 comp, NTR1 agonist) | TLR9-MyD88 conf inactive | BLA counter-1 inactive | TLR9 CHO tox inactive | NOD2 RIPK2 conf 40 | BLA counter-2 52
Nc1cccc2c1C(=O)N(CCOc1ccc(F)cc1)C2=O	NOD2 RIPK2 PPI 22, TLR9-MyD88 block 23 (no result: TLR4 MyD88 comp) | TLR9-MyD88 conf inactive | BLA counter-1 inactive | TLR9 CHO tox inactive | NOD2 RIPK2 conf 33 | BLA counter-2 44
CC(C)C[C@@H]1O[C@H](CCc2ccccc2)Cc2[nH]c(=S)[nH]c(=O)c21	none (no result: TLR4 MyD88 comp, MC4R ag barr, TLR9-MyD88 block, NTR1 agonist, MC4R antag cAMP)
COc1ccc(OC)c(C=Cc2ccc([N+](=O)[O-])cc2)c1	NOD2 RIPK2 PPI 43, TLR9-MyD88 block 34 (no result: TLR4 MyD88 comp, NTR1 agonist) | TLR9-MyD88 conf 26 | BLA counter-1 inactive | TLR9 CHO tox inactive | NOD2 RIPK2 conf 46 | BLA counter-2 53
COc1cc(/C=C2\Oc3cc(O)ccc3C2=O)ccc1O	NOD2 RIPK2 PPI 44, TLR9-MyD88 block 31 (no result: TLR4 MyD88 comp) | TLR9-MyD88 conf inactive | BLA counter-1 inactive | TLR9 CHO tox inactive | NOD2 RIPK2 conf 43 | BLA counter-2 47
CCNC(=O)c1c(NC(=O)C2COc3ccccc3O2)sc2c1CCCC2 (stereo not drawn)	none
O=C(Nc1nc2ccccc2[nH]1)c1ccc(S(=O)(=O)N2CCOCC2)cc1	none
O=C(COC(=O)CCC(=O)c1ccc(F)cc1)NCCc1ccccc1	none (no result: TLR4 MyD88 comp)
COc1cc(OC)nc(-n2ncc(Br)c(Br)c2=O)n1	NOD2 RIPK2 PPI 50, TLR9-MyD88 block 23 (no result: NTR1 agonist) | TLR9-MyD88 conf 27 | BLA counter-1 inactive | TLR9 CHO tox 100 | NOD2 RIPK2 conf 60 | BLA counter-2 inactive
Clc1ccc2nc(N3CCNCC3)nc(-c3ccccc3)c2c1	NOD2 RIPK2 PPI 37, TLR9-MyD88 block 24 | TLR9-MyD88 conf inactive | BLA counter-1 inactive | TLR9 CHO tox inactive | NOD2 RIPK2 conf 38 | BLA counter-2 52

High-throughput results deposited in PubChem BioAssay by several laboratories.
